ChEMBL document CHEMBL1138080, “Design and synthesis of novel 2-amino-5-hydroxyindole derivatives that inhibit human 5-lipoxygenase” (J Med Chem, 2006)

Assays:
[1] = biological target: T1, Polyunsaturated fatty acid 5-lipoxygenase (Homo sapiens) (UniProt P09917); assay: Inhibition of 5-LOX in A-23187-stimulated […] at 10 uM
T1 sequence (whole entry): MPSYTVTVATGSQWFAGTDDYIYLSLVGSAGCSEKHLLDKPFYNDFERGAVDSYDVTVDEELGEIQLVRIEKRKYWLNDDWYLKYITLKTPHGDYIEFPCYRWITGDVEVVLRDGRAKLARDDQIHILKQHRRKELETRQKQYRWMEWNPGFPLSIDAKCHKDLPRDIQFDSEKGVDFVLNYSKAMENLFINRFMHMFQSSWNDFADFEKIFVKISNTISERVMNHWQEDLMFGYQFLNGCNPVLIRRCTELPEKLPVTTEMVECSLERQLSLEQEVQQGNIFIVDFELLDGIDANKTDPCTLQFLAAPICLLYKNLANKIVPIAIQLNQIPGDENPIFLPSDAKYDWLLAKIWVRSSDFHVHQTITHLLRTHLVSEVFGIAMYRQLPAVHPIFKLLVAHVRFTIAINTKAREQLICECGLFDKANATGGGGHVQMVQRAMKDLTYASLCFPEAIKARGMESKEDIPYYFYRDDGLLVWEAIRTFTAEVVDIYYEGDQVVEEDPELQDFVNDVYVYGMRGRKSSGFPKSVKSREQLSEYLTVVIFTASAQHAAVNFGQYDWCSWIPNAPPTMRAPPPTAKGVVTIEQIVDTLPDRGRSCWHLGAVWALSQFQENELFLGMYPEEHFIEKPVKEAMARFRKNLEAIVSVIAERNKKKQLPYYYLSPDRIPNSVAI
Procedure, shortened: (§1)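 Freshly isolated human PMNL (10^7 in 1 mL PBS with 1 mg/mL glucose and 1 mM CaCl2) were preincubated with compound at 37 °C. They were then stimulated with 2.5 µM ionophore A23187 for 10 min at 37 °C and stopped with methanol, with prostaglandin B1 added as standard.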

[2] = biological target: T1, Polyunsaturated fatty acid 5-lipoxygenase (Homo sapiens); assay: Inhibition of 5-LOX at 10 uM
Procedure, shortened: (§2)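 5-LO was human recombinant, expressed in E. coli JM 109 (pT3-5LO). Lysis, ammonium sulfate precipitation and a 100000g spin gave the S100 supernatant used as enzyme source. The assay contained 1 mM ATP and test compound or DMSO vehicle, and the enzyme was incubated with 20 µM arachidonic acid.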

[3] = biological target: T2, Polyunsaturated fatty acid 5-lipoxygenase (Homo sapiens, UniProt P09917); assay: Inhibition of 5-LOX in A23187 and arachidonic acid-stimulated […]
T2 sequence (P09917 whole entry): T1 sequence (whole entry)
Procedure, shortened: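 Human PMNL (10^7/mL in PBS with glucose and 1 mM CaCl2) were preincubated with compound at 37 °C. They were then challenged with 2.5 µM A23187 plus 20 µM exogenous arachidonic acid for 10 min at 37 °C. The reaction was stopped with methanol and 5-LO products were quantified against a prostaglandin B1 standard.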

[4] = biological target: T2, Polyunsaturated fatty acid 5-lipoxygenase; assay: Inhibition of 5-LOX; procedure, shortened: as §2
[5] = biological target: T2, Polyunsaturated fatty acid 5-lipoxygenase; assay: Inhibition of 5-LOX in A-23187-stimulated […]; procedure, shortened: as §1

Compound	inhibition [1] [%]	inhibition [2] [%]	IC50 [3] [µM]	IC50 [4] [µM]	IC50 [5] [µM]
CCOC(=O)c1c(N(C)C)[nH]c2ccc(O)cc12	0				
CCOC(=O)c1c(N2CCN(c3ccccc3)CC2)n(C)c2ccc(OC)cc12	14	36			
CCOC(=O)c1c(N2CCOCC2)[nH]c2ccc(O)cc12	0				
CCOC(=O)c1c(N2CCN(c3ccc(Cl)cc3)CC2)[nH]c2ccc(O)cc12	84	69	5.8	2.3	5
COC(=O)c1c(NC(C)c2ccccc2)[nH]c2ccc(O)cc12 (racemic)	77	94			
CC(=O)c1c(N)[nH]c2ccc(O)cc12	0				
C=CCN(CC=C)c1[nH]c2ccc(O)cc2c1C(=O)OCC	71	65		7.1	7.2
CCOC(=O)c1c(N2CCCC2)[nH]c2ccc(O)cc12	0				
CCOC(=O)c1c(Nc2cccnc2)[nH]c2ccc(O)cc12	19	24			
CCOC(=O)c1c(NC(C)c2ccccc2)[nH]c2ccc(O)cc12 (stereo not given)	94	72	4.6	3	1.2
N#Cc1c(N)[nH]c2ccc(O)cc12	0				
CCOC(=O)c1c(N2CCN(c3ccccc3)CC2)[nH]c2ccc(O)cc12	22	79		3.1	> 20
CCOC(=O)c1c(Nc2ccccc2)[nH]c2ccc(O)cc12	65	80		2.3	7.3
COC(=O)c1c(NC(C)c2ccccc2)[nH]c2ccccc12 (stereo not given)	48	42			
CCOC(=O)c1c(Nc2ccc(C)cc2)[nH]c2ccc(O)cc12	76	77		5	5.2
CCOC(=O)c1c(N2CCN(C)CC2)[nH]c2ccc(O)cc12	0				
CCOC(=O)c1c(N2CCN(c3ccc(F)cc3)CC2)[nH]c2ccc(O)cc12	22	81			
Nc1[nH]c2ccc(O)cc2c1C(=O)c1ccccc1	0				
CCOC(=O)c1c(Nc2cccc(Cl)c2)[nH]c2ccc(O)cc12				0.3	2.4
CCOC(=O)c1c(N2CCCCC2)[nH]c2ccc(O)cc12	0				
CCOC(=O)c1c(N2CCN(Cc3ccccc3)CC2)[nH]c2ccc(O)cc12	15	61			
CC(=O)N(O)C/C=C/c1cccc(Oc2ccccc2)c1	93	86			
CCOC(=O)c1c(NC(C)c2ccccc2)[nH]c2ccccc12 (stereo not given)	53	51	5.9	9.8	9.7
CC(Nc1[nH]c2ccc(O)cc2c1C#N)c1ccccc1 (stereo not given)	85	62	4.1	10	2.8
